One compound from ChEMBL document CHEMBL2010769, “Synthesis and antiviral activity of 6-deoxycyclopropavir, a new prodrug of cyclopropavir” (Bioorg Med Chem, 2012) can be followed below.

In data set [1] the test system is Murid betaherpesvirus 1. Briefly: Antiviral activity against MCMV infected in BALB/c mouse assessed as decrease in virus-induced mortality at 16.7 mg/kg, po qd for 5 days administered 48 hrs after viral infection (reference value: 100%). It counts as functional. On the set-up: scale not given: the % may be the effect or the level left. In outline: (§1)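 Female BALB/c mice (3 weeks, 15/group) were inoculated ip with MCMV Smith at about LD90. Oral dosing of 0.2 mL in 0.4% CMC ran once daily for 5 days, starting 24 or 48 h post-inoculation. Mice were observed daily for 21 days. Mortality was compared with CMC placebo by Fisher's exact test.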

In data set [2] the test system is Murid betaherpesvirus 1. Briefly: Antiviral activity against MCMV infected in BALB/c mouse assessed as decrease in virus-induced mean day of death at 16.7 mg/kg, po qd for 5 days administered 48 hrs after viral infection (reference value: 5.1 +/- 0.9 days). Type of data set: functional.
Data set [3] concerns Human betaherpesvirus 5. Briefly: Antiviral activity against HCMV Toledo infected in human thymus/liver tissue xenografted in SCID mouse assessed as decrease in viral infection at 12.5 mg/kg, po qd for 28 days measured on day 35 by RT-PCR analysis (reference value: 67%). Details: scale not given: the % may be the effect or the level left. It counts as functional, strain Toledo.

Data set [4] relates to Human betaherpesvirus 5. Briefly: Antiviral activity against HCMV Toledo infected in human thymus/liver tissue xenografted in SCID mouse assessed as decrease in viral infection at 6.25 mg/kg, po qd for 21 days by RT-PCR analysis (reference value: 92%). On the set-up: scale not given: the % may be the effect or the level left. It counts as functional, strain Toledo. (In general: Xenograft models place foreign cells or tissue in a host animal.)

The test system of data set [5] is Human betaherpesvirus 5. Briefly: Antiviral activity against HCMV Toledo infected in human thymus/liver tissue xenografted in SCID mouse assessed as decrease in viral infection at 12.5 mg/kg, po qd for 28 days by RT-PCR analysis (reference value: 92%). Type of data set: functional, strain Toledo. On the set-up: scale not given: the % may be the effect or the level left.

Data set [6] has as its system Human betaherpesvirus 5. Nature of the data set: Antiviral activity against HCMV Toledo infected in human thymus/liver tissue xenografted in SCID mouse assessed as mean log10 genome equivalents/animal at 6.25 mg/kg, po qd for 28 days measured on day 35 by RT-PCR analysis (reference value: 3.28 +/- 1.422). Type of data set: functional, strain Toledo.
Data set [7] has as its system Human betaherpesvirus 5. Nature of the data set: Antiviral activity against HCMV Toledo infected in human thymus/liver tissue xenografted in SCID mouse assessed as decrease in viral infection at 12.5 mg/kg, po qd for 21 days by RT-PCR analysis (reference value: 92%). On the set-up: scale not given: the % may be the effect or the level left. Type of data set: functional, strain Toledo.

The subject of data set [8] is Human betaherpesvirus 5. Briefly: Antiviral activity against HCMV Toledo infected in human thymus/liver tissue xenografted in SCID mouse assessed as mean log10 genome equivalents/animal at 12.5 mg/kg, po qd for 28 days measured on day 35 by RT-PCR analysis (reference value: 3.28 +/- 1.422). Type of data set: functional, strain Toledo.
Data set [9] has as its system Mus musculus. Nature of the data set: Toxicity in BALB/c mouse assessed as body weight loss at 50 mg/kg, po qd for 5 days relative to control. It counts as organism-based. On the set-up: dose 50 mg/kg, route oral. The settings on record: in vivo, 120 h. In outline:
(§2)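 Uninfected female BALB/c mice, 3 weeks old, in groups of 5. Compound suspended in 0.4% carboxymethylcellulose and given orally in 0.2 mL once daily for 5 days at 50, 16.7 or 5.6 mg/kg. Mean group body weight tracked over days 1–5 plus day 6 recovery. Clinical signs (ruffled coat, behaviour) were observed. Comparison was with vehicle-treated or untreated mice.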

In data set [10] the test system is Mus musculus. Nature of the data set: Toxicity in BALB/c mouse assessed as changes in behavior at 50 mg/kg, po qd for 5 days relative to control. Type of data set: organism-based. On the set-up: dose 50 mg/kg, route oral. As to conditions: in vivo, 120 h. In outline:
as §2

The test system of a further data set is Human alphaherpesvirus 2. Briefly: Antiviral activity against HSV2 infected in HFF assessed as reduction in virus induced cytopathic effect. Type of data set: functional, organism-based. For orientation: Protection from cytopathic effect is a common read-out in antiviral testing.
A short description of data set [11]: Cytotoxicity against HFF. It counts as cell-based. As to conditions: human, HFF cells.
Data set [12] has as its system Murid betaherpesvirus 1. Nature of the data set: Antiviral activity against MCMV infected in BALB/c mouse assessed as decrease in virus-induced mean day of death at 5.6 mg/kg, po qd for 5 days administered 24 hrs after viral infection (reference value: 4.9 +/- 0.7 days). It counts as functional.
The subject of data set [13] is Human betaherpesvirus 5. Briefly: Antiviral activity against HCMV Toledo infected in human thymus/liver tissue xenografted in SCID mouse assessed as mean log10 genome equivalents/animal at 12.5 mg/kg, po qd for 28 days by RT-PCR analysis (reference value: 3.73 +/- 0.784). Type of data set: functional, strain Toledo.
For data set [14], the system named is Murid betaherpesvirus 1. Nature of the data set: Antiviral activity against MCMV infected in BALB/c mouse assessed as decrease in virus-induced mortality at 5.6 mg/kg, po qd for 5 days administered 24 hrs after viral infection (reference value: 67%). Type of data set: functional. On the set-up: scale not given: the % may be the effect or the level left. In outline:
as §1

A further data set concerns Human gammaherpesvirus 4. Nature of the data set: Antiviral activity against Epstein-Barr virus infected in Akata cells by DNA hybridization assay. It counts as functional, organism-based. The settings on record: human gammaherpesvirus 4, Akata.

Turning to `Nc1ncc2ncn(/C=C3/CC3(CO)CO)c2n1`, the Activity in the data set with Murid betaherpesvirus 1 [1] is 7%; in the data set on Murid betaherpesvirus 1 [2], 7 days; in the data set on Human betaherpesvirus 5 [3] it was 83%; with Human betaherpesvirus 5 [4], 92%; in the data set with Human betaherpesvirus 5 [5], 50%; in the data set with Human betaherpesvirus 5 [6], 3.32. The Activity is 82% in the data set on Human betaherpesvirus 5 [7]; 2.69 in the data set on Human betaherpesvirus 5 [8]; 17% with Mus musculus [9]; “Non-toxic” with Mus musculus [10]; 6 days in the data set with Murid betaherpesvirus 1 [12]; 2.76 in the data set on Human betaherpesvirus 5 [13]. Moreover, the Activity with Murid betaherpesvirus 1 [14] is 7%. Moreover, the figures for the EC50 with Human alphaherpesvirus 2 and with Human gammaherpesvirus 4 were over 300 µM and 27 µM, respectively. In addition, the CC50 (as a rule, the concentration at which the toxic effect on the cells reaches its halfway point) in data set [11] is over 100 µM.
